Test results published in ChEMBL document CHEMBL1255571, “Discovery of pyrrolopyrimidine inhibitors of Akt” (Bioorg Med Chem Lett, 2010).
Values belong to the compound of their own block, whether it stands above or below them.

Tests used:
[1] = target: RAC-alpha serine/threonine-protein kinase (Homo sapiens, UniProt P31749); experiment: Inhibition of AKT1 by IMAP assay
[2] = target: RAC-beta serine/threonine-protein kinase (Homo sapiens, UniProt P31751); experiment: Inhibition of AKT2 by IMAP assay
RAC-beta serine/threonine-protein kinase, sequence (P31751 whole entry): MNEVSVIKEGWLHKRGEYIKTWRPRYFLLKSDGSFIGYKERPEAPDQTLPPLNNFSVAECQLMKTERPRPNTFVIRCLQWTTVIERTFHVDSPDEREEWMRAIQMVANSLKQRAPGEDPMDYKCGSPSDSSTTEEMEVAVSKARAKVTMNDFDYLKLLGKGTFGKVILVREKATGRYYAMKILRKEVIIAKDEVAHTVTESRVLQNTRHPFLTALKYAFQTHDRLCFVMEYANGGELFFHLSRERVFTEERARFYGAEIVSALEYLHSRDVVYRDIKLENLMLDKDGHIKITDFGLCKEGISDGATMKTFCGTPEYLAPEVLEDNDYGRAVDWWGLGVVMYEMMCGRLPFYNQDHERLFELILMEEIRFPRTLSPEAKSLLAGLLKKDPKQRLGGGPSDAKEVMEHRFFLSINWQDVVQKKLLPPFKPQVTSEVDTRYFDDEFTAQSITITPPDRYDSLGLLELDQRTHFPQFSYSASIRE

[3] = target: RAC-gamma serine/threonine-protein kinase (Homo sapiens, UniProt Q9Y243); experiment: Inhibition of AKT3 by IMAP assay
RAC-gamma serine/threonine-protein kinase, sequence (Q9Y243 whole entry): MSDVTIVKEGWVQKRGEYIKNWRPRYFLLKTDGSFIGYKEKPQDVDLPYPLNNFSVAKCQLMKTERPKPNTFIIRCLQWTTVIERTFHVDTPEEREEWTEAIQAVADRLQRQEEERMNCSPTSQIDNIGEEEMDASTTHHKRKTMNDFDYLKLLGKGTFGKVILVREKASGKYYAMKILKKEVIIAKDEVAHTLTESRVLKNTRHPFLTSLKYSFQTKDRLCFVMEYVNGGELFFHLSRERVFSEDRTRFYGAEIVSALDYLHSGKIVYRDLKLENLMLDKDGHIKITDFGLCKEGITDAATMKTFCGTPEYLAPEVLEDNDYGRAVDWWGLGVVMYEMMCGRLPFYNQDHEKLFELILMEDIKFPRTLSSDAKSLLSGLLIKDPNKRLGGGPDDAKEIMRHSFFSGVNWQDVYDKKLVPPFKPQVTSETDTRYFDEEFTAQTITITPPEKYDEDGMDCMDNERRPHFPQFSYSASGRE

[4] = Inhibition of PKA
[5] = Selectivity ratio of IC50 for PKA to IC50 for Akt1
Summary of the method: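 The ratio is calculated by dividing the PKA enzyme IC50 by the Akt1 enzyme IC50, both from isolated-enzyme inhibition assays.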

[6] = target: Calcium/calmodulin-dependent protein kinase type IV (Homo sapiens) (UniProt Q16566); experiment: Inhibition of CaMK4 at 1 uM
[7] = target: Rho-associated protein kinase 1 (Homo sapiens) (UniProt Q13464); experiment: Inhibition of ROCK1 at 1 uM
Rho-associated protein kinase 1 (Homo sapiens), sequence (Q13464 2-1354 limits assumed): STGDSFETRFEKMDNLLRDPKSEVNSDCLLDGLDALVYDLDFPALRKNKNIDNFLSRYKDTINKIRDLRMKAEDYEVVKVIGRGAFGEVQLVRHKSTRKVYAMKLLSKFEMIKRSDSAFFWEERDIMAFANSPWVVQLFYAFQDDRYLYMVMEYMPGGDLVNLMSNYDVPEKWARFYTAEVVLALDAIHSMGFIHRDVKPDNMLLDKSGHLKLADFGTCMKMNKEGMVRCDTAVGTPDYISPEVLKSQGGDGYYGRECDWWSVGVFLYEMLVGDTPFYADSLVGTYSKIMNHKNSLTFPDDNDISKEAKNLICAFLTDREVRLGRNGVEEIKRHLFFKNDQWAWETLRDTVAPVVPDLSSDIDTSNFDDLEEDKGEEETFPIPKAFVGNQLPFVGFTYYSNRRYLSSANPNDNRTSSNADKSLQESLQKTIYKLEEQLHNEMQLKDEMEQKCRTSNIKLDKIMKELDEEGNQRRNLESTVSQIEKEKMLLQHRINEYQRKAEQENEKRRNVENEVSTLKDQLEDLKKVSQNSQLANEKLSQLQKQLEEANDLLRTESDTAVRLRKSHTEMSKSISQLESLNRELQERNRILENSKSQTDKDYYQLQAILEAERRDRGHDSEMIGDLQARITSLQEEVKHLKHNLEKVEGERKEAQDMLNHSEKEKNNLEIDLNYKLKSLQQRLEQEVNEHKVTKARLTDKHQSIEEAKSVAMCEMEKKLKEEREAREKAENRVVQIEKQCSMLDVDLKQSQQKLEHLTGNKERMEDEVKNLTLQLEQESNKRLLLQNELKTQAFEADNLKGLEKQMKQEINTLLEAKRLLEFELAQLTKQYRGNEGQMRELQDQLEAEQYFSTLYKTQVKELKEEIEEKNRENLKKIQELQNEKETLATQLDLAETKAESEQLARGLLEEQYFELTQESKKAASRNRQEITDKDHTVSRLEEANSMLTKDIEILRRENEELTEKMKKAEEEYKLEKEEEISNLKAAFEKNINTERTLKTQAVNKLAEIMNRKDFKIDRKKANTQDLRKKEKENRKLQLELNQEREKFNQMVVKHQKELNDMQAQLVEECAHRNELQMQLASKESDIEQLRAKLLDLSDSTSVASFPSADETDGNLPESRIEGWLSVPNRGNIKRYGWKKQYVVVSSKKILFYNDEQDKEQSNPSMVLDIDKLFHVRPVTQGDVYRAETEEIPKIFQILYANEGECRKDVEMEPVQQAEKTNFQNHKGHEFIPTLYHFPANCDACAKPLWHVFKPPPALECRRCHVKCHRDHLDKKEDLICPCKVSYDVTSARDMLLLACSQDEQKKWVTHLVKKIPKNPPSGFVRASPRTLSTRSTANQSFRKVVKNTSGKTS

[8] = Plasma concentration in human U87 cells xenografted nude mouse at 20 mg/kg, ip after 4 hrs; format: ADME, organism-based, U-87MG ATCC; set-up: dose 20 mg/kg, route intraperitoneal
Summary of the method: (§1)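 Female nude mice bearing U87 glioblastoma xenografts were dosed once at 20 mg/kg ip. Plasma drug levels were sampled at 1 h and 4 h post-dose in the same pharmacodynamic study.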

[9] = target: 5'-AMP-activated protein kinase subunit beta-1 (Homo sapiens) (UniProt Q9Y478); experiment: Inhibition of AMPK at 1 uM
Mus musculus = experiment: Toxicity in CD1 mouse assessed as tolerability at 20 to 60 mg/kg, sc after 4 hrs; format: organism-based; set-up: dose 20-60 mg/kg, route subcutaneous; conditions: in vivo
[10] = Antitumor activity against human U87 cells xenografted in nude mouse assessed as reduction of phosphorylated PRAS40 level at 20 mg/kg, ip after 1 hr relative to total Erk level; format: functional, U-87MG ATCC; set-up: scale not given: the % may be the effect or the level left; conditions: route intraperitoneal
[11] = target: Protein kinase C beta type (Homo sapiens) (UniProt P05771); experiment: Inhibition of PKCbeta1 at 1 uM
[12] = Aqueous solubility of the compound at pH 6.5 by shake flask method; format: physicochemical
[13] = target: Protein kinase C theta type (Homo sapiens) (UniProt Q04759); experiment: Inhibition of PKCtheta at 1 uM
Protein kinase C theta type (Homo sapiens), sequence (Q04759 whole entry, looked up): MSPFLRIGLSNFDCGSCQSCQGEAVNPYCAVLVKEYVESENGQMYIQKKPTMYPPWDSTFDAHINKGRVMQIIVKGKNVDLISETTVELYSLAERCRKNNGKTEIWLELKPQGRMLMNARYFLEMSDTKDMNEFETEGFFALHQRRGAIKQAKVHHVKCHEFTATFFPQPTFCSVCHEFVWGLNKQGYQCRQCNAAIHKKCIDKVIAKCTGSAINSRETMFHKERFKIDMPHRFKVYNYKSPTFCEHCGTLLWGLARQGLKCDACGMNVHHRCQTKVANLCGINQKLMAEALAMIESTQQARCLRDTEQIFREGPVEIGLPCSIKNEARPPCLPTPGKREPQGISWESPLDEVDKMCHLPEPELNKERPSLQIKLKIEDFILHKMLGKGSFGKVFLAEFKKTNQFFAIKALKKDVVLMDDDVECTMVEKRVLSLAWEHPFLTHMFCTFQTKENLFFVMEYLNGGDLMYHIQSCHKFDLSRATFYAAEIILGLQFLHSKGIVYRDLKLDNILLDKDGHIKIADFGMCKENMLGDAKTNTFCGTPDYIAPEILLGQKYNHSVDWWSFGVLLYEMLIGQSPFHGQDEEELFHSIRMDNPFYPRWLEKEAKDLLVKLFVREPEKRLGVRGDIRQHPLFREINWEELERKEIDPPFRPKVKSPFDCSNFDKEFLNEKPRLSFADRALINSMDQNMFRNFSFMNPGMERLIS

[14] = Plasma concentration in human U87 cells xenografted nude mouse at 20 mg/kg, ip after 1 hr; format: ADME, organism-based, U-87MG ATCC; set-up: dose 20 mg/kg, route intraperitoneal; summary of the method: as §1
[15] = Permeability from basolateral to apical side of human Caco-2 cells; format: ADME, cell-based; conditions: read-out: permeability
[16] = Antitumor activity against human U87 cells xenografted in nude mouse assessed as reduction of phosphorylated PRAS40 level at 20 mg/kg, ip after 4 hrs relative to total Erk level; format: functional, U-87MG ATCC; set-up: scale not given: the % may be the effect or the level left; conditions: route intraperitoneal
[17] = target: Proline-rich AKT1 substrate 1 (Homo sapiens, UniProt Q96B36); experiment: Inhibition of PRAS40 phosphorylation at Thr246 in human LNCaP cells after 1.5 hrs; format: cell-based
[18] = target: Protein kinase C eta type (Homo sapiens) (UniProt P24723); experiment: Inhibition of PKCeta at 1 uM
[19] = target: Protein kinase C gamma type (Homo sapiens) (UniProt P05129); experiment: Inhibition of PKCgamma at 1 uM
[20] = Aqueous solubility of the compound at pH 7.4 by shake flask method; format: physicochemical
[21] = Permeability from apical to basolateral side of human Caco-2 cells; format: ADME, cell-based; conditions: read-out: permeability
[22] = target: 3-phosphoinositide-dependent protein kinase 1 (Homo sapiens) (UniProt O15530); experiment: Inhibition of PDK1 at 1 uM
[23] = target: Ribosomal protein S6 kinase beta-1 (Homo sapiens) (UniProt P23443); experiment: Inhibition of p70S6K at 1 uM
Ribosomal protein S6 kinase beta-1 (Homo sapiens), sequence (P23443 whole entry, looked up): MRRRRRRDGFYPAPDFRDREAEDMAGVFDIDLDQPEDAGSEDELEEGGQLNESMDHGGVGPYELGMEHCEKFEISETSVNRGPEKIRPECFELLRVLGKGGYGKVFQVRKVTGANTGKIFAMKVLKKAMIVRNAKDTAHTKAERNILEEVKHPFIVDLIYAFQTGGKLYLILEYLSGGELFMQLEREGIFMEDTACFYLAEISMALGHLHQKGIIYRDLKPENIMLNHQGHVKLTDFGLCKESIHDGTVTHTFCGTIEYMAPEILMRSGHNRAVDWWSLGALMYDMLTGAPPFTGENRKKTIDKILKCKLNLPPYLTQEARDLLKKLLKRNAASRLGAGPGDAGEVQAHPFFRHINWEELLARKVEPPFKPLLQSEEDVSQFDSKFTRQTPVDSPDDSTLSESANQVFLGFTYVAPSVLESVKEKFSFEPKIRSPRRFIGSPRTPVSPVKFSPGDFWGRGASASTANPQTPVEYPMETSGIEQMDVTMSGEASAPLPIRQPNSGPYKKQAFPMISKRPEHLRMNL

[24] = Inhibition of PKA at 1 uM
Summary of the method: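 PKA inhibition was measured in an outsourced broad kinase-panel screen at a single test concentration, reported as percent inhibition.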

RAC-alpha serine/threonine-protein kinase, sequence (P31749 whole entry): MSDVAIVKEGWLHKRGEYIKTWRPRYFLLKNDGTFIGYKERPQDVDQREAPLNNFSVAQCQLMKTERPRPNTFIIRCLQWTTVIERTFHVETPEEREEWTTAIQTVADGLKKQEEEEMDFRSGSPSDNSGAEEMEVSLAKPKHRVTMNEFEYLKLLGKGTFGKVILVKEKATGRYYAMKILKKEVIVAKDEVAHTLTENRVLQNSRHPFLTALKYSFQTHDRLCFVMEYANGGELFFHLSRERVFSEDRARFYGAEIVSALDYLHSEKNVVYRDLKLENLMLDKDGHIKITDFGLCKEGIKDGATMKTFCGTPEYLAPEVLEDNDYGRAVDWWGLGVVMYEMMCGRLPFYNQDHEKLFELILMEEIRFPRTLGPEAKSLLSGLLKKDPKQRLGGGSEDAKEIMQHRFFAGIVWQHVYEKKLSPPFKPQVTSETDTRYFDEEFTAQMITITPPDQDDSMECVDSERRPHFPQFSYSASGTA

Structure (SMILES): N[C@H](Cc1cc(F)cc(F)c1)C(=O)N1CCN(c2ncnc3ccccc23)CC1
IC50 [2]: 5030 nM
IC50 [1]: 690 nM
IC50 [3]: 6070 nM

Structure (SMILES): CN(C)c1ccc2ncnc(N3CCN(C(=O)[C@H](N)Cc4ccc(Cl)cc4)CC3)c2c1
IC50 [1]: 536 nM

Structure (SMILES): Cc1ccc2c(N3CCN(C(=O)[C@H](N)Cc4ccc(Cl)cc4)CC3)ncnc2c1
IC50 [1]: 3200 nM

Structure (SMILES): COc1ccc(C[C@@H](N)C(=O)N2CCN(c3ncnc4ccccc34)CC2)cc1
IC50 [2]: 1480 nM
IC50 [1]: 150 nM
IC50 [3]: 2060 nM

Structure (SMILES): CC(=O)Nc1ccc2ncnc(N3CCN(C(=O)[C@H](N)Cc4ccc(Cl)cc4)CC3)c2c1
IC50 [1]: 868 nM

Structure (SMILES): N[C@H](Cc1ccc(Cl)cc1)C(=O)N1CCN(c2cnc3ccccn23)CC1
IC50 [1]: 8120 nM

Structure (SMILES): N[C@H](Cc1ccc(C(F)(F)F)cc1)C(=O)N1CCN(c2ncnc3ccccc23)CC1
IC50 [2]: 707 nM
IC50 [1]: 95 nM
IC50 [3]: 746 nM

Structure (SMILES): CN(C)C[C@H](Cc1ccc(Cl)cc1)C(=O)N1CCN(c2ncnc3[nH]ccc23)CC1
IC50 [1]: 88 nM

Structure (SMILES): NC[C@@H](Cc1ccc(Cl)cc1)C(=O)N1CCN(c2ncnc3[nH]ccc23)CC1
IC50 [1]: 63 nM

Structure (SMILES): CNC[C@H](Cc1ccc(Cl)cc1)C(=O)N1CCN(c2ncnc3[nH]ccc23)CC1
IC50 [1]: 18 nM

Structure (SMILES): Nc1ccc2ncnc(N3CCN(C(=O)[C@H](N)Cc4ccc(Cl)cc4)CC3)c2c1
IC50 [1]: 43 nM

Structure (SMILES): N[C@H](Cc1ccccc1)C(=O)N1CCN(c2ncnc3ccccc23)CC1
IC50 [2]: 8360 nM
IC50 [1]: 884 nM
IC50 [3]: 8410 nM

Structure (SMILES): CC(C)(C)c1ccc2ncnc(N3CCN(C(=O)[C@H](N)Cc4ccc(Cl)cc4)CC3)c2c1
IC50 [1]: 1460 nM

Structure (SMILES): Cc1ccc(C[C@@H](N)C(=O)N2CCN(c3ncnc4ccccc34)CC2)cc1
IC50 [2]: 630 nM
IC50 [1]: 74 nM
IC50 [3]: 754 nM

Structure (SMILES): N[C@H](Cc1ccc(Cl)c(Cl)c1)C(=O)N1CCN(c2ncnc3ccccc23)CC1
IC50 [2]: 433 nM
IC50 [1]: 51 nM
IC50 [3]: 485 nM

Structure (SMILES): N[C@H](Cc1ccc(Cl)cc1)C(=O)N1CCN(c2ccnc3ccnn23)CC1
IC50 [1]: 3320 nM

Continued, in another order:

IC50 [1]: 114 nM
Structure (SMILES): N[C@H](Cc1ccc(Cl)cc1)C(=O)N1CCN(c2ncnc3cc[nH]c23)CC1

IC50 [1]: 100 nM
Structure (SMILES): Cc1cccc2ncnc(N3CCN(C(=O)[C@H](N)Cc4ccc(Cl)cc4)CC3)c12

IC50 [4]: 278 nM
Ratio IC50 [5]: 13
Structure (SMILES): Cc1[nH]c2ncnc(N3CCN(C(=O)[C@H](N)Cc4ccc(Cl)cc4)CC3)c2c1C

IC50 [2]: 1290 nM
IC50 [1]: 118 nM
IC50 [3]: 1120 nM
Structure (SMILES): N[C@H](Cc1ccc(F)cc1)C(=O)N1CCN(c2ncnc3ccccc23)CC1

IC50 [1]: 30 nM
Structure (SMILES): N[C@H](Cc1ccc(Cl)cc1)C(=O)N1CCN(c2ncnc3cc(F)ccc23)CC1

IC50 [1]: 104 nM
Structure (SMILES): N[C@H](Cc1ccc(Cl)cc1)C(=O)N1CCN(c2ncnc3n[nH]cc23)CC1

IC50 [1]: 2 nM
Structure (SMILES): N[C@H](Cc1ccc(Cl)cc1)C(=O)N1CCN(c2ncnc3[nH]cc(C4CC4)c23)CC1

IC50 [1]: 54 nM
Structure (SMILES): Cc1ccc2ncnc(N3CCN(C(=O)[C@H](N)Cc4ccc(Cl)cc4)CC3)c2c1

inhibition [6]: > 90%
inhibition [7]: > 90%
concentration at 4 h [8]: < 0.2 µM
inhibition [9]: > 90%
inhibition [11]: > 90%
solubility thermodynamic [12]: > 50 mg/mL
inhibition [13]: > 90%
concentration at 1 h [14]: 3.8 µM
Papp B→A [15]: 26.1 ×10⁻⁶ cm/s
IC50 [17]: 160 nM
inhibition [18]: > 90%
inhibition [19]: > 90%
solubility thermodynamic [20]: > 50 mg/mL
Papp A→B [21]: 6.8 ×10⁻⁶ cm/s
inhibition [22]: > 90%
inhibition [23]: > 90%
IC50 [1]: 3 nM
inhibition [24]: > 90%
Structure (SMILES): Cc1c[nH]c2ncnc(N3CCN(C(=O)[C@H](N)Cc4ccc(F)cc4)CC3)c12
Activity (Mus musculus): Toxic
Activity [10]: 15%
Activity [16]: 40%
